Laboratory results as given in ChEMBL document CHEMBL4425130, “Macrocyclic Prodrugs of a Selective Nonpeptidic Direct Thrombin Inhibitor Display High Permeability, Efficient Bioconversion but Low Bioavailability” (J Med Chem, 2016).
pIC50, pKi: −log10 of the molar value. Converted amounts (≈) assume the structure as drawn. Each block holds one compound with its values, some of them ahead of it.

Legend:
Prothrombin = Prothrombin (Homo sapiens, UniProt P00734); test: Inhibition of human alpha-thrombin using S-2366 as substrate after 40 mins
Serine protease 1 = Serine protease 1 (Homo sapiens, UniProt P07477); test: Inhibition of human trypsin 1 using S-2222 as substrate preincubated for 300 secs followed by substrate addition measured after 40 mins
Sequence of Serine protease 1 (P07477 whole entry): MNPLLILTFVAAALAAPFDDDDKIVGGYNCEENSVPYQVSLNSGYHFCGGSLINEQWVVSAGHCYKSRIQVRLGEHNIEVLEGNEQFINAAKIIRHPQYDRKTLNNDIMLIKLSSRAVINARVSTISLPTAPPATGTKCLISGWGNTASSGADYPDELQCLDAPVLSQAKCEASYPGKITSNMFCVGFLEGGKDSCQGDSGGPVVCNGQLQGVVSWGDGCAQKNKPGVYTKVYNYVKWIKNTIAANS
How it was run: (§1)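 Human proteases assayed at one substrate concentration with ten inhibitor concentrations at 37 °C, ≤1.3% DMSO, in an enzyme-specific Tris-HCl pH 7.4 buffer. Enzyme and inhibitor preincubated 300 s, then substrate added; absorbance read at 405 nm after 40 min. IC50 converted to Ki by IC50 = Ki(1+S/KM), using KM measured under assay conditions.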

[1] = Solubility of the compound in phosphate buffer at pH 7.4 at 25 degC after 24 hrs by ultraperformance LC/MS/MS method
[2] = Apparent permeability across apical to basolateral side in human Caco2 cells at 10 uM after 45 to 120 mins by ultraperformance LC/MS/MS method; conditions: Caco-2
[3] = Efflux ratio of apparent permeability across basolateral to apical over apical to basolateral side in human Caco2 cells at 10 uM after 45 to 120 mins by ultraperformance LC/MS/MS method; conditions: Caco-2
[4] = Prodrug conversion in human plasma assessed as esterase-mediated metabolite formation after 4 hrs; type: ADME, cell-free
[5] = Prodrug conversion in rat hepatocytes assessed as esterase-mediated 3-((3-(2-(2-(Aminomethyl)-5-chlorobenzylamino)-2-oxoethyl)-4-methyl-2-oxo-5,6-dihydropyridin-1(2H)-ylamino)methyl)benzoic acid formation at 4 uM after 40 mins by ultraperformance liquid chromatographic method; type: ADME, cell-based
[6] = Prodrug conversion in human hepatocytes assessed as esterase-mediated formaldehyde formation at 4 uM after 40 mins by ultraperformance liquid chromatographic method; type: ADME, cell-based; conditions: isolated protein
How it was run: (§2)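 Cryopreserved human hepatocytes at 10^6 viable cells/mL, thawed and pre-warmed 10 min at 37 °C. Compound added from CH3CN stock at 4 µM final. Incubated 40 min, then quenched in cold CH3CN, with compound-free incubations as blanks. Metabolites assigned by LC-MS product ion spectra.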

[7] = Prodrug conversion in human liver microsomes assessed as 3-((3-(2-(2-(Aminomethyl)-5-chlorobenzylamino)-2-oxoethyl)-4-methyl-2-oxo-5,6-dihydropyridin-1(2H)-ylamino)methyl)benzoic acid formation in presence of NADPH; type: ADME, Microsome
[8] = Prodrug conversion in human liver microsomes assessed as 3-((3-(2-(2-(Aminomethyl)-5-chlorobenzylamino)-2-oxoethyl)-4-methyl-2-oxo-5,6-dihydropyridin-1(2H)-ylamino)methyl)benzoic acid formation in absence of NADPH; type: ADME, Microsome
[9] = Apparent terminal half life in Han Wistar rat at 1 umol/kg, po administered via gavage by LC-MS/MS method; type: ADME, organism-based; conditions: in vivo, read-out: betat1/2(app) (converted)
How it was run: (§3)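 Male Han Wistar rats, cannulated in the carotid artery for sampling and the jugular vein for i.v. dosing, one week before the study (two days before for intraduodenal dosing). Single doses: 0.5 µmol/kg i.v., or 1 µmol/kg by gavage or intraduodenally. Vehicles were 5% mannitol in water or DMA:TEG:water (1:1:1). Plasma sampled up to 24 h and analysed by LC-MS/MS. Non-compartmental analysis; means of n=3, with F from mean AUCinf.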

[10] = Cmax in Han Wistar rat at 1 umol/kg, po administered via gavage by LC-MS/MS method; type: ADME, organism-based; design: dose 1 umol/kg, route oral; conditions: in vivo; how it was run: as §3
[11] = Apparent terminal half life in Han Wistar rat at 1 umol/kg administered intraduodenally by LC-MS/MS method; type: ADME; conditions: in vivo, read-out: betat1/2(app) (converted); how it was run: as §3
[12] = AUCinfinity in Han Wistar rat assessed as 3-((3-(2-(2-(Aminomethyl)-5-chlorobenzylamino)-2-oxoethyl)-4-methyl-2-oxo-5,6-dihydropyridin-1(2H)-ylamino)methyl)benzoic acid formation at 1 umol/kg administered intraduodenally by LC-MS/MS method; type: ADME; design: dose 1 umol/kg, route intraduodenal, time infinity; conditions: in vivo, other; how it was run: as §3
[13] = Bioavailability in Han Wistar rat assessed as 3-((3-(2-(2-(Aminomethyl)-5-chlorobenzylamino)-2-oxoethyl)-4-methyl-2-oxo-5,6-dihydropyridin-1(2H)-ylamino)methyl)benzoic acid formation at 1 umol/kg administered intraduodenally by LC-MS/MS method; type: ADME, organism-based; conditions: in vivo, other; how it was run: as §3
[14] = Cmax in Han Wistar rat at 1 umol/kg administered intraduodenally by LC-MS/MS method; type: ADME; design: dose 1 umol/kg, route intraduodenal; conditions: in vivo; how it was run: as §3
[15] = AUCinfinity in Han Wistar rat assessed as 3-((3-(2-(2-(Aminomethyl)-5-chlorobenzylamino)-2-oxoethyl)-4-methyl-2-oxo-5,6-dihydropyridin-1(2H)-ylamino)methyl)benzoic acid formation at 1 umol/kg, po administered via gavage by LC-MS/MS method; type: ADME, organism-based; design: dose 1 umol/kg, time infinity, route oral; conditions: in vivo; how it was run: as §3
[16] = Oral bioavailability in Han Wistar rat assessed as 3-((3-(2-(2-(Aminomethyl)-5-chlorobenzylamino)-2-oxoethyl)-4-methyl-2-oxo-5,6-dihydropyridin-1(2H)-ylamino)methyl)benzoic acid formation at 1 umol/kg administered via gavage by LC-MS/MS method; type: ADME, organism-based; conditions: in vivo; how it was run: as §3
physchem = conditions: 1-octanol/phosphate buffer, pH 7.4
[17] = Intrinsic clearance in Sprague-Dawley rat liver microsomes at 1 umol/L after 7 to 30 mins by LC-MS/MS method; type: ADME, Microsome; conditions: read-out: CLH
Cytochrome P450 3A4 = Cytochrome P450 3A4 (Homo sapiens, UniProt P08684); test: Inhibition of human CYP3A4; type: ADME
Sequence of Cytochrome P450 3A4 (P08684 whole entry): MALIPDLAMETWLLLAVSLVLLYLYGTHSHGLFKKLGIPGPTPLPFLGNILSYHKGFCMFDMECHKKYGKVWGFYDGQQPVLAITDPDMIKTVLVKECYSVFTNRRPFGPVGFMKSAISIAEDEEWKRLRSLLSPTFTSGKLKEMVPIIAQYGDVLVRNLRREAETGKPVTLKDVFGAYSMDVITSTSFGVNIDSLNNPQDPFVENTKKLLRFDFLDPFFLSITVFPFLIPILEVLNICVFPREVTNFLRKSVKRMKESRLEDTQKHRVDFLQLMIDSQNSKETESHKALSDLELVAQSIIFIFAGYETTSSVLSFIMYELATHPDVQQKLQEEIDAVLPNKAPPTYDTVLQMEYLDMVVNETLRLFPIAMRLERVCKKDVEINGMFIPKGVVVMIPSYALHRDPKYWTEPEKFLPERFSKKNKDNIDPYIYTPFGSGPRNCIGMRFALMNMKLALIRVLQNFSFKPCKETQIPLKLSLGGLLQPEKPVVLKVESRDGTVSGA

Plasma = test: Anticoagulant activity in human citrated plasma assessed as concentration required to double activated partial thromboplastin time after 3 mins by coagulation analyser; type: functional, cell-free; conditions: 0.05 h
Rattus norvegicus = species: Rattus norvegicus; test: Antithrombotic activity in rat caval vein thrombosis model assessed as prevention of venous thrombosis; type: functional, organism-based
[18] = Inhibition of human tissue factor/F7a using spectrozyme as substrate preincubated for 300 secs followed by substrate addition measured after 40 mins; how it was run: as §1
Coagulation factor IX = Coagulation factor IX (Homo sapiens, UniProt P00740); test: Inhibition of human F9a using pefachrome F9a as substrate preincubated for 300 secs followed by substrate addition measured after 40 mins
Sequence of Coagulation factor IX (P00740 47-191 limits assumed): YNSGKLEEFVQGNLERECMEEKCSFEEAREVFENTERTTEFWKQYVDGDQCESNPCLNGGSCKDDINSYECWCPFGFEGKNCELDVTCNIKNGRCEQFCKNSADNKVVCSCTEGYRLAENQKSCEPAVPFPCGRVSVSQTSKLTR
Sequence of Coagulation factor IX (P00740 227-461 limits assumed): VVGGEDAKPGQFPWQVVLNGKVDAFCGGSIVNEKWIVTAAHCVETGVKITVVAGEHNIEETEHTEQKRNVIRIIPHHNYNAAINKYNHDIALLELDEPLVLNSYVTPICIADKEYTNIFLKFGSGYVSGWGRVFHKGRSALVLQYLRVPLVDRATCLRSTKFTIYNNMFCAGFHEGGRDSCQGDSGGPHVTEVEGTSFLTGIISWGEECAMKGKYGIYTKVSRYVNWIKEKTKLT

Coagulation factor X = Coagulation factor X (Homo sapiens, UniProt P00742); test: Inhibition of human F10a using S-2765 as substrate preincubated for 300 secs followed by substrate addition measured after 40 mins; how it was run: as §1
Sequence of Coagulation factor X (P00742 41-179 limits assumed): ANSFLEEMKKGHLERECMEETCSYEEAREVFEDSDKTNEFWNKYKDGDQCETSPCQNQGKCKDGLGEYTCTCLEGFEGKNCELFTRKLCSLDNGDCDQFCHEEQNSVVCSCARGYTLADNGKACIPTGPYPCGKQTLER
Sequence of Coagulation factor X (P00742 235-488 limits assumed): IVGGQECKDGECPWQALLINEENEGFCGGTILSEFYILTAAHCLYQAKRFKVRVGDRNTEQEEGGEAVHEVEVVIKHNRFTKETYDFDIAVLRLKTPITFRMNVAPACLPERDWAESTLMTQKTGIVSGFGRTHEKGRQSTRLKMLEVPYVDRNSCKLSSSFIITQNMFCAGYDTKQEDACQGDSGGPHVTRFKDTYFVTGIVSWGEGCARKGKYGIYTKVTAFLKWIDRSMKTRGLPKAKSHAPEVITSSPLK

Coagulation factor XI = Coagulation factor XI (Homo sapiens, UniProt P03951); test: Inhibition of human F11a using S-2366 as substrate preincubated for 300 secs followed by substrate addition measured after 40 mins; how it was run: as §1
Sequence of Coagulation factor XI (P03951 19-387 limits assumed): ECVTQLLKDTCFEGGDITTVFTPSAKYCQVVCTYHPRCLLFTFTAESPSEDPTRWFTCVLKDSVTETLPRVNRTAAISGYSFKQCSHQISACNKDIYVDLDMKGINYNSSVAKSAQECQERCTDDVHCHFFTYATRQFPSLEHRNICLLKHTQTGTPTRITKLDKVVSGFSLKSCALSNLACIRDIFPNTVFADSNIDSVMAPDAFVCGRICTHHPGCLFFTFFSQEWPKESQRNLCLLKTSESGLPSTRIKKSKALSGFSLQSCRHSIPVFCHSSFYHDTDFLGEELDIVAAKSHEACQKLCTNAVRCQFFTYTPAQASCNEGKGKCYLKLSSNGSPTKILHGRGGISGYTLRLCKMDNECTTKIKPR
Sequence of Coagulation factor XI (P03951 388-625 limits assumed): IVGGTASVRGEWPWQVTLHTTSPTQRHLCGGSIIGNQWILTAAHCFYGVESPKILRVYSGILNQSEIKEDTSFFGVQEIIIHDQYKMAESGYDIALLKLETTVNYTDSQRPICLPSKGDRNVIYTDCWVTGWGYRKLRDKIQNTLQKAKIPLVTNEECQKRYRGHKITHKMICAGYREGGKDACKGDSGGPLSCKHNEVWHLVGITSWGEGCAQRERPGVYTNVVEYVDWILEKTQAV

Plasminogen = Plasminogen (Homo sapiens, UniProt P00747); test: Inhibition of human plasmin using S-2366 as substrate preincubated for 300 secs followed by substrate addition measured after 40 mins; how it was run: as §1
Sequence of Plasminogen (P00747 97-580 limits assumed): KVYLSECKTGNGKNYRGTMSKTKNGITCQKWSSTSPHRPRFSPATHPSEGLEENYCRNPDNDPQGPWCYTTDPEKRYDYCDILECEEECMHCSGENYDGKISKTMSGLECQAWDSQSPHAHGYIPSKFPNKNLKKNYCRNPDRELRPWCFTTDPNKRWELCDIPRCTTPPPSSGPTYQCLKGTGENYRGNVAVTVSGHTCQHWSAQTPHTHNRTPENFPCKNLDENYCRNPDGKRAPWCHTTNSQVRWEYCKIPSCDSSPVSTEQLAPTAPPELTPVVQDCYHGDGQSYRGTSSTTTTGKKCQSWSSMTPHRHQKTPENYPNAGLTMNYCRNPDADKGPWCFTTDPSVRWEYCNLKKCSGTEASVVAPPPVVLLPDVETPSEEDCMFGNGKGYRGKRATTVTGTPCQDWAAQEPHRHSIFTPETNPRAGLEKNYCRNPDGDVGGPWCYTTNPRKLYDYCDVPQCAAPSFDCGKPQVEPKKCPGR
Sequence of Plasminogen (P00747 581-810 limits assumed): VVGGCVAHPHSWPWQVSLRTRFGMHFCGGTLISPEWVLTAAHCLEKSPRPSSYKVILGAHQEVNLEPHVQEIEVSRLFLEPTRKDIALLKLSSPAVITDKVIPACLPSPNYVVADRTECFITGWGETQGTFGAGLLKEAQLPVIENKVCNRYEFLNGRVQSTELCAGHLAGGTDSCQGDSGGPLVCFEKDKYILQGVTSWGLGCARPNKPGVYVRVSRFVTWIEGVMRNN

[19] = target: Thrombin & trypsin (Homo sapiens) (UniProt P00734+P07477+P07478+P35030); test: Selectivity ratio of Ki for human trypsin 1 to Ki for human alpha-thrombin; type: protein assay
Homo sapiens [20] = species: Homo sapiens; test: Selectivity ratio of Ki for human tissue factor/F7a to Ki for human alpha-thrombin
Homo sapiens [21] = species: Homo sapiens; test: Selectivity ratio of Ki for human F9a to Ki for human alpha-thrombin
Homo sapiens [22] = species: Homo sapiens; test: Selectivity ratio of Ki for human F10a to Ki for human alpha-thrombin
Homo sapiens [23] = species: Homo sapiens; test: Selectivity ratio of Ki for human F11a to Ki for human alpha-thrombin
Homo sapiens [24] = species: Homo sapiens; test: Selectivity ratio of Ki for human plasmin to Ki for human alpha-thrombin
[25] = Drug level in human hepatocytes treated with 25-Chloro-18-methyl-13,14,17,20,22,23-hexahydro-1H,7H-15,19-methano-8,12-(metheno)-4,6,2,14,15,22-benzodioxatetraazacyclopentacosine-3,7,21,28(1H,16H)-tetrone assessed as esterase-mediated compound formation at 4 uM after 40 mins by ultraperformance liquid chromatographic method; type: ADME, cell-based; conditions: isolated protein; how it was run: as §2
[26] = (§4) Drug level in human hepatocytes treated with 25-Chloro-5,18-dimethyl-13,14,17,20,22,23-hexahydro-1H,7H-15,19-methano-8,12-(metheno)-4,6,2,14,15,22-benzodioxatetraazacyclopentacosine-3,7,21,28(2H,16H)-tetrone assessed as esterase-mediated compound formation at 4 uM after 40 mins by ultraperformance liquid chromatographic method; type: ADME, cell-based; conditions: isolated protein; how it was run: as §2
[27] = as §4, with “rat” for “human”; type: ADME, cell-based; conditions: isolated protein
[28] = Drug level in human liver microsomes treated with treated with 25-Chloro-18-methyl-13,14,17,20,22,23-hexahydro-1H,7H-15,19-methano-8,12-(metheno)-4,6,2,14,15,22-benzodioxatetraazacyclopentacosine-3,7,21,28(1H,16H)-tetrone in presence of NADPH; type: ADME, Microsome
[29] = Drug level in human liver microsomes treated with treated with 25-Chloro-18-methyl-13,14,17,20,22,23-hexahydro-1H,7H-15,19-methano-8,12-(metheno)-4,6,2,14,15,22-benzodioxatetraazacyclopentacosine-3,7,21,28(1H,16H)-tetrone in absence of NADPH; type: ADME, Microsome
[30] = Drug level in human liver microsomes treated with treated with 25-Chloro-5,18-dimethyl-13,14,17,20,22,23-hexahydro-1H,7H-15,19-methano-8,12-(metheno)-4,6,2,14,15,22-benzodioxatetraazacyclopentacosine-3,7,21,28(2H,16H)-tetrone in presence of NADPH; type: ADME, Microsome
[31] = Drug level in human liver microsomes treated with treated with 25-Chloro-5,18-dimethyl-13,14,17,20,22,23-hexahydro-1H,7H-15,19-methano-8,12-(metheno)-4,6,2,14,15,22-benzodioxatetraazacyclopentacosine-3,7,21,28(2H,16H)-tetrone in absence of NADPH; type: ADME, Microsome
[32] = Clearance in Han Wistar rat at 0.5 umol/kg, iv by LC-MS/MS method; type: ADME, organism-based; conditions: in vivo; how it was run: as §3
[33] = Volume of distribution at steady state in Han Wistar rat at 0.5 umol/kg, iv by LC-MS/MS method; type: ADME, organism-based; conditions: in vivo, read-out: Vdss; how it was run: as §3
[34] = Apparent terminal half life in Han Wistar rat at 0.5 umol/kg, iv by LC-MS/MS method; type: ADME, organism-based; conditions: in vivo, read-out: betat1/2(app) (converted); how it was run: as §3
[35] = AUCinfinity in Han Wistar rat at 0.5 umol/kg, iv by LC-MS/MS method; type: ADME, organism-based; design: dose 0.5 umol/kg, time infinity, route intravenous; conditions: in vivo; how it was run: as §3
[36] = AUCinfinity in Han Wistar rat at 1 umol/kg, po administered via gavage by LC-MS/MS method; type: ADME, organism-based; design: dose 1 umol/kg, time infinity, route oral; conditions: in vivo; how it was run: as §3
[37] = Oral bioavailability in Han Wistar rat at 1 umol/kg administered via gavage by LC-MS/MS method; type: ADME, organism-based; conditions: in vivo; how it was run: as §3
[38] = rat, isolated protein, 40 min, 4 µM
[39] = Drug level in rat hepatocytes treated with Methyl 3-(((3-(2-((5-Chloro-2-(((methoxycarbonyl)amino)-methyl)benzyl)amino)-2-oxoethyl)-4-methyl-2-oxo-5,6-dihydropyridin-1(2H)-yl)amino)methyl)benzoate assessed as esterase-mediated compound formation at 4 uM after 40 mins by ultraperformance liquid chromatographic method; type: ADME, cell-based; conditions: isolated protein

pKi (Prothrombin): 6.70
pKi (Serine protease 1): < 5.27
solubility at 24 h [1]: 120 µM (≈ 63.2 µg/mL)
Papp A→B at 10 µM [2]: 48 ×10⁻⁶ cm/s
efflux ratio at 10 µM [3]: 5.6
Drug metabolism [4]: Metabolite_Notdetected
Drug metabolism [5]: Metabolite_Detected
Drug metabolism [6]: Metabolite_Detected
Drug metabolism [7]: Metabolite_Detected
Drug metabolism [8]: Metabolite_Detected
half-life [9]: 67.2 min
Cmax [10]: 11 nM
half-life [11]: 6.6 min
AUC [12]: 0.0081 µM·h
F [13]: 1.6%
Cmax [14]: 108 nM
AUC [15]: 0.0127 µM·h
F [16]: 2.5%
logD at 3 h (physchem): 2.3
Compound: CC1=C2CC(=O)NCc3cc(Cl)ccc3CNC(=O)OCOC(=O)c3cccc(c3)CNN(CC1)C2=O

microsomal CLint at 1 µM [17]: < 15 µL/min/mg
pIC50 (Cytochrome P450 3A4): < 4.30
pIC50 (Plasma): 5.92
pIC50 (Rattus norvegicus): 7.01
pKi (Prothrombin): 8.34
pKi (Serine protease 1): < 5.27
pKi [18]: < 4.48
pKi (Coagulation factor IX): < 4.54
pKi (Coagulation factor X): < 4.77
pKi (Coagulation factor XI): < 4.72
pKi (Plasminogen): < 4.72
Ratio Ki [19]: > 1000
Ratio Ki (Homo sapiens [20]): > 1000
Ratio Ki (Homo sapiens [21]): > 1000
Ratio Ki (Homo sapiens [22]): > 1000
Ratio Ki (Homo sapiens [23]): > 1000
Ratio Ki (Homo sapiens [24]): > 1000
solubility at 24 h [1]: > 100 µM
Papp A→B at 10 µM [2]: 0.1 ×10⁻⁶ cm/s
efflux ratio at 10 µM [3]: 2.4
Drug metabolism [25]: Metabolite_Detected
Drug metabolism [26]: Metabolite_Detected
Drug metabolism [27]: Metabolite_Detected
Drug metabolism [28]: Metabolite_Detected
Drug metabolism [29]: Metabolite_Detected
Drug metabolism [30]: Metabolite_Detected
Drug metabolism [31]: Metabolite_Detected
clearance [32]: 32.4 mL/min/kg
Vd [33]: 0.23 L/kg
half-life [34]: 21 min
AUC(0-inf) [35]: 0.258 µM·h
half-life [9]: 33.6 min
AUC(0-inf) [36]: 0.0025 µM·h
bioavailability [37]: 0.5%
Cmax [10]: 4 nM
Drug metabolism [38]: Metabolite_Detected
logD at 3 h (physchem): -0.5
Compound: CC1=C(CC(=O)NCc2cc(Cl)ccc2CN)C(=O)N(NCc2cccc(C(=O)O)c2)CC1

Drug metabolism [39]: Metabolite_Detected
Compound: CC1=C(CC(=O)NCc2cc(Cl)ccc2CNC(=O)OC(C)(C)C)C(=O)N(NCc2cccc(C(=O)O)c2)CC1
